Values after ≈ are worked out from the molar mass of the structure shown.
Experiments:
Assay type in all cases: functional
Escherichia coli = experiment: Antibacterial activity against Escherichia coli ATCC 25922 after overnight incubation by broth microdilution method
Procedure, shortened: (§1)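 MIC per CLSI standard broth microdilution, with azithromycin as the reference antibiotic. Compounds were tested as double dilutions. Inocula were made by direct colony suspension at 5 × 10⁴ cfu/well. MIC was read visually after overnight incubation at 37 °C in ambient air.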

Haemophilus influenzae = experiment: Antibacterial activity against Haemophilus influenzae ATCC 49247 after overnight incubation by broth microdilution method
Procedure, shortened: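 Bacteria were grown on Mueller Hinton chocolate agar. MIC was then determined by CLSI broth microdilution, with azithromycin as the reference and compounds as double dilutions. Inocula were prepared by direct colony suspension at 5 × 10⁴ cfu/well. Plates were read visually after overnight incubation at 37 °C in ambient air.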

Staphylococcus aureus = experiment: Antibacterial activity against Staphylococcus aureus ATCC 29213 after overnight incubation by broth microdilution method
Procedure, shortened: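 Colonies were grown on Mueller Hinton agar and suspended directly to give 5 × 10⁴ cfu/well. MIC was by CLSI broth microdilution with double dilutions of compound and azithromycin as the reference. Read-out was visual after overnight incubation at 37 °C in ambient air.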

Streptococcus pyogenes = experiment: Antibacterial activity against Streptococcus pyogenes ATCC 700294 after overnight incubation by broth microdilution method
Procedure, shortened: (§2)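 Streptococci were grown on Mueller-Hinton agar with 5% sheep blood. CLSI broth microdilution MIC used double dilutions, with azithromycin as the reference. The test medium was modified by substituting 5% horse serum for lysed horse blood. Direct colony suspension inocula gave 5 × 10⁴ cfu/well. Growth was read visually after overnight incubation at 37 °C in ambient air.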

Streptococcus pneumoniae = experiment: Antibacterial activity against Streptococcus pneumoniae ATCC 49619 after overnight incubation by broth microdilution method; procedure, shortened: as §2
Moraxella catarrhalis = experiment: Antibacterial activity against Moraxella catarrhalis ATCC 23246 after overnight incubation by broth microdilution method; procedure, shortened: as §1

SMILES: Clc1ccc(-n2cc(Cn3cnc4ccccc43)nn2)cc1
- MIC (Escherichia coli): > 128 µg/mL
- MIC (Haemophilus influenzae): > 128 µg/mL
- MIC (Staphylococcus aureus): > 128 µg/mL
- MIC (Streptococcus pyogenes): > 128 µg/mL
- MIC (Streptococcus pneumoniae): > 128 µg/mL
- MIC (Moraxella catarrhalis): 0.5 µg/mL (≈ 1.61 µM)

SMILES: FC(F)(F)c1ccc(-n2cc(Cn3cnc4ccccc43)nn2)cc1
- MIC (Escherichia coli): > 128 µg/mL
- MIC (Haemophilus influenzae): > 128 µg/mL
- MIC (Staphylococcus aureus): > 128 µg/mL
- MIC (Streptococcus pyogenes): > 128 µg/mL
- MIC (Streptococcus pneumoniae): > 128 µg/mL
- MIC (Moraxella catarrhalis): 16 µg/mL (≈ 46.6 µM)

SMILES: Cc1nc2ccccc2n1Cc1cn(-c2ccc(C(F)(F)F)cc2)nn1
- MIC (Escherichia coli): > 128 µg/mL
- MIC (Haemophilus influenzae): > 128 µg/mL
- MIC (Staphylococcus aureus): > 128 µg/mL
- MIC (Streptococcus pyogenes): > 128 µg/mL
- MIC (Streptococcus pneumoniae): > 128 µg/mL
- MIC (Moraxella catarrhalis): 64 µg/mL (≈ 179 µM)

SMILES: Fc1ccc(-n2cc(Cn3cnc4ccccc43)nn2)cc1
- MIC (Escherichia coli): > 128 µg/mL
- MIC (Haemophilus influenzae): > 128 µg/mL
- MIC (Staphylococcus aureus): > 128 µg/mL
- MIC (Streptococcus pyogenes): > 128 µg/mL
- MIC (Streptococcus pneumoniae): > 128 µg/mL
- MIC (Moraxella catarrhalis): 1 µg/mL (≈ 3.41 µM)

SMILES: Fc1ccccc1-n1cc(Cn2cnc3ccccc32)nn1
- MIC (Escherichia coli): > 128 µg/mL
- MIC (Haemophilus influenzae): > 128 µg/mL
- MIC (Staphylococcus aureus): > 128 µg/mL
- MIC (Streptococcus pyogenes): > 128 µg/mL
- MIC (Streptococcus pneumoniae): > 128 µg/mL
- MIC (Moraxella catarrhalis): 128 µg/mL (≈ 436 µM)

SMILES: Clc1cc(Cl)cc(-n2cc(Cn3cnc4ccccc43)nn2)c1
- MIC (Escherichia coli): > 128 µg/mL
- MIC (Haemophilus influenzae): > 128 µg/mL
- MIC (Staphylococcus aureus): > 128 µg/mL
- MIC (Streptococcus pyogenes): > 128 µg/mL
- MIC (Streptococcus pneumoniae): > 128 µg/mL
- MIC (Moraxella catarrhalis): 16 µg/mL (≈ 46.5 µM)

SMILES: Cc1ccc2nc(-c3ccc(NCc4cn(-c5ccc(F)cc5)nn4)cc3)sc2c1
- MIC (Escherichia coli): > 128 µg/mL
- MIC (Haemophilus influenzae): > 128 µg/mL
- MIC (Staphylococcus aureus): > 128 µg/mL
- MIC (Streptococcus pyogenes): > 128 µg/mL
- MIC (Streptococcus pneumoniae): > 128 µg/mL
- MIC (Moraxella catarrhalis): 128 µg/mL (≈ 308 µM)

SMILES: Cc1ccc2nc(-c3ccc(NCc4cn(-c5ccc(Cl)cc5)nn4)cc3)sc2c1
- MIC (Escherichia coli): > 128 µg/mL
- MIC (Haemophilus influenzae): > 128 µg/mL
- MIC (Staphylococcus aureus): > 128 µg/mL
- MIC (Streptococcus pyogenes): > 128 µg/mL
- MIC (Streptococcus pneumoniae): > 128 µg/mL
- MIC (Moraxella catarrhalis): 64 µg/mL (≈ 148 µM)

SMILES: Cc1ccc2nc(-c3ccc(NCc4cn(Cc5cc(=O)oc6cc(O)ccc56)nn4)cc3)sc2c1
- MIC (Escherichia coli): > 128 µg/mL
- MIC (Haemophilus influenzae): > 128 µg/mL
- MIC (Staphylococcus aureus): > 128 µg/mL
- MIC (Streptococcus pyogenes): > 128 µg/mL
- MIC (Streptococcus pneumoniae): > 128 µg/mL

SMILES: CC[C@H]1OC(=O)[C@H](C)[C@@H](O[C@H]2C[C@@](C)(OC)[C@@H](O)[C@H](C)O2)[C@H](C)[C@@H](O[C@@H]2O[C@H](C)C[C@H](N(C)C)[C@H]2O)[C@](C)(O)C[C@@H](C)CN(C)[C@H](C)[C@@H](O)[C@]1(C)O [AZITHROMYCIN]
- MIC (Escherichia coli): 8 µg/mL (≈ 10.7 µM)
- MIC (Haemophilus influenzae): 2 µg/mL (≈ 2.67 µM)
- MIC (Staphylococcus aureus): 2 µg/mL (≈ 2.67 µM)
- MIC (Streptococcus pyogenes): 0.125 µg/mL (≈ 0.167 µM)
- MIC (Streptococcus pneumoniae): 0.25 µg/mL (≈ 0.334 µM)
- MIC (Moraxella catarrhalis): 0.25 µg/mL (≈ 0.334 µM)

Source: ChEMBL document CHEMBL3632529, “1,2,3-Triazole pharmacophore-based benzofused nitrogen/sulfur heterocycles with potential anti-Moraxella catarrhalis activity” (2015)
